This is an account of results in ChEMBL document CHEMBL2157866, “Virtual screening and computational optimization for the discovery of covalent prolyl oligopeptidase inhibitors with activity in human cells” (J Med Chem, 2012).

Data set [1] is described as follows: Intrinsic clearance in human liver microsomes at 1 uM after 30 mins by LC-MSD method. The format is ADME, Microsome. Particulars: read-out: CLH. The method, boiled down:
(§1)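 Test compound at 1 μM in 0.1 M KH2PO4 pH 7.4 with liver microsomes (0.5618 mg/mL) at 37 °C. Reaction started with NADPH. Aliquots taken at 0, 10, 20 and 30 min and quenched into equal-volume acetonitrile. Samples centrifuged at 9000g, 4 °C, and supernatants analysed by LC-MSD.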
(Liver microsomes are a subcellular fraction often used to study metabolism.)

Data set [2] in a line: Half life in human liver microsomes at 1 uM after 30 mins by LC-MSD method. The format is ADME, Microsome. The method, boiled down:
as §1

Data set [3] is described as follows: Intrinsic clearance in rat liver microsomes at 1 uM after 30 mins by LC-MSD method. Particulars: read-out: CLH. The format is ADME, Microsome. The method in brief:
as §1

The nature of data set [4]: Half life in rat liver microsomes at 1 uM after 30 mins by LC-MSD method. The format is ADME, Microsome. The method in brief: as §1
Another data set deals with T1, Prolyl endopeptidase FAP (Homo sapiens, UniProt Q12884).
T1 sequence (Q12884 whole entry): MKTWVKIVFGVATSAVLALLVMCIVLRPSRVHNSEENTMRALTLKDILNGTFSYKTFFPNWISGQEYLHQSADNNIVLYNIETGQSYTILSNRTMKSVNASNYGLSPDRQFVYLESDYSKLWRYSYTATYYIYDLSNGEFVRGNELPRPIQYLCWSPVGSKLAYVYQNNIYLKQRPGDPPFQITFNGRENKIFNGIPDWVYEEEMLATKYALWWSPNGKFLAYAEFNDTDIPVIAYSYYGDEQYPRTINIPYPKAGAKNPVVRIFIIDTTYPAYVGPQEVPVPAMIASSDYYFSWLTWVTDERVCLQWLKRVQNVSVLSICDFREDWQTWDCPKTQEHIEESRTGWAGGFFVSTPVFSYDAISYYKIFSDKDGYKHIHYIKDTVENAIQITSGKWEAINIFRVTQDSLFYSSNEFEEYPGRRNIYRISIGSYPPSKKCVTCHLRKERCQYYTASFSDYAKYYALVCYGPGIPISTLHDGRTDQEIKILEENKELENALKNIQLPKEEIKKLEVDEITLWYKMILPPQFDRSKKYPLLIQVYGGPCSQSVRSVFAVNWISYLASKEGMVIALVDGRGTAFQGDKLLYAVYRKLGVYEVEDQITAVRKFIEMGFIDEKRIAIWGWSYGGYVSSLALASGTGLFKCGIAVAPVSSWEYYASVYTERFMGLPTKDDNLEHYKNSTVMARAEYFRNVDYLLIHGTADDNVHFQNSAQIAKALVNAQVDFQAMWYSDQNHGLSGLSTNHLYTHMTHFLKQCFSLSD
Kind of data set: Inhibition at human recombinant FAPalpha. The method, boiled down:
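Recombinant human FAPα diluted in PBS with 1 mg/mL BSA. Setup as for cell extracts: inhibitor preincubated 5–10 min at room temperature, then Z-Gly-Pro-AMC at 10 μM final. AMC fluorescence (ex/em 360/460 nm) recorded for 30 min at 37 °C.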

What is called half-life is the time needed for the level to fall by half in the phase considered. Low values mean fast loss, high ones slow loss. A word on the IC50: it is the concentration needed to halve the response being measured.

For `N#C[C@@H]1CS[C@H]2C[C@@H](NC(=O)OCc3ccccc3)C(=O)N12`, in data set [1], the microsomal CLint at 1 µM came out at 10 µL/min/mg. Besides, the half-life at 1 µM in data set [2] was 134 min.
On to `N#C[C@@H]1CCCN1C(=O)c1ccccc1C(=O)NCc1ccccc1`, for which the results for the microsomal CLint at 1 µM in data set [3] and in data set [1] were 37 µL/min/mg and 44 µL/min/mg, respectively. In addition, the values for the half-life at 1 µM in data set [4] and in data set [2] were 38 min and 31 min, respectively. Also, the IC50 on Prolyl endopeptidase FAP was > 100 µM.
Consider `O=C(NCc1ccccc1)c1ccccc1C(=O)N1CCCC1`, for which the microsomal CLint at 1 µM in data set [3] was 83 µL/min/mg; in data set [1], 25 µL/min/mg. The half-life at 1 µM in data set [4] worked out at 17 min; in data set [2], 55 min.
Regarding `O=C(NCc1ccccc1)c1ccccc1C(=O)N1CCCCC1`, the microsomal CLint at 1 µM was determined as 311 µL/min/mg in data set [3] and 89 µL/min/mg in data set [1]. In addition, the half-life at 1 µM in data set [4] was found to be 4 min; in data set [2], 16 min.
As to `N#C[C@@H]1CCCN1C(=O)c1cccc2c1C(=O)N(Cc1ccccc1)C2`, the microsomal CLint at 1 µM in data set [3] is 39 µL/min/mg; in data set [1], 13 µL/min/mg. Besides, the half-life at 1 µM in data set [4] is 35 min; in data set [2], 111 min. Besides, at Prolyl endopeptidase FAP, the IC50 was > 100 µM.
For `O=C(c1cccc2c1C(=O)N(Cc1ccccc1)C2)N1CCCC1`, in that order: 62 µL/min/mg, 14 µL/min/mg, 23 min, 98 min and > 100 µM.
